Bioassay records from PubChem BioAssay.
In the library only some 1.4% were active in any assay of this set; here they are far more common.
Vif imaging: HIV Vif self-association inhibitors, primary screen, imaging, HEK293T, single point. HEK293T cells, Vif self-association by quenched fluorescence, 24 h. inhibition, % at 7.49 µM. 340,000 tested, 0.35% active; in the data active means inhibition above about 50%, passing the limit was not always enough; inconclusive means no clear call, values can overlap the other calls; inactive means below about 31%
T cell modulator: modulators of CD8 T cell-vesicle binding, primary screen, mouse 2C CD8+ T cells, flow cytometry; 2C CD8+ T cell-vesicle binding; hits give low values; 330,000 tested, 0.068% active; AID 2052, 2009; response (vesicle binding), % at 7 µM;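 active means response, share of CD8 T cells binding vesicles, and their 90th percentile fluorescence all below set limits, cut at about 80% in these data, passing the limit was not always enough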;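 further: values below 100% mean blocked vesicle binding to the CD8+ T cells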
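Material: murine 2C transgenic CD8+ T lymphocytes / Also added: QL9-peptide-loaded Drosophila micro-vesicles bearing Ld, ICAM-1 and B7-1 / Schedule: binding step 1.5 h, 37 °C, antibody labelling 20 min, ice / Signal: flow cytometry, PE anti-B7-1 (FL2) versus Alexa647 anti-CD8 (FL8), PFA-fixed / Evaluation: percent CD8+ FL2 mean versus row control / Benchmarks: naked versus QL9-loaded vesicles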
Casp6 inh: human caspase-6 inhibitors, primary screen, biochemical, VEID-R110 fluorescence, single point, set 2; P55212; purified caspase-6, Z-VEID-R110 cleavage fluorescence; inhibition, % at 12.5 µM; 350,000 tested, 0.53% active; AID 686996, 2013;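 active means mean inhibition across replicates at least about 35%, with every replicate also reaching that limit, limit read from the data; inconclusive means only one of the two criteria met; inactive means neither criterion met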;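 further: 0% = median of neutral control wells and 100% = no fluorescence left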
Target sequence (P55212 24-179 limits assumed): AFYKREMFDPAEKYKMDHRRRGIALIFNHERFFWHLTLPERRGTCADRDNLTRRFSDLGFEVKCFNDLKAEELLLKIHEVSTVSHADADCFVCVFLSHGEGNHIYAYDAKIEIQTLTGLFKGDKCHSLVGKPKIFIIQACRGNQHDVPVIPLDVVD
Target sequence (P55212 194-293 limits assumed): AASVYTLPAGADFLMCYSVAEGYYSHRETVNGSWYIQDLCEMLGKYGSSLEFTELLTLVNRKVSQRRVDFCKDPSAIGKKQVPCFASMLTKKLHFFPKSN
Myeloid diff MLP: induction of myeloid progenitor differentiation, primary screen, cell-based, flow cytometry, MLPCN library; ER-HoxA9 myeloid progenitors, lysozyme-GFP differentiation; calls only at 10 µM; 360,000 tested, 1% active; AID 624256, 2012;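 active means normalized GFP-positive differentiation at or above the plate's own cutoff, the solvent-only control mean plus 3 SD; inconclusive means no clear call, values can overlap the other calls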;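 further: cells exposed to compound for four days before flow analysis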
An asterisk follows results filed as active; i = inactive; ? = inconclusive; / = no result shown; + = active, no number; ! = a repeat was not active.

SMILES | Vif imaging | T cell modulator | Casp6 inh | Myeloid diff MLP
S=C(NCc1ccccc1)Nc1ccncc1 | -21 | 0 | -2 | +
CCN1CC=C2C(C#N)=C(N)C(C#N)(C#N)C(c3cc(Cl)ccc3Cl)C2C1 (configuration not stated) | 54 | i | / | +
CN1c2ccc(C3=CCCCC3)cc2[C@H]2[C@H](CCN2C(=O)C2CC2)[C@@H]1CO | / | / | 10 | /
COc1ccc(S(=O)(=O)NCc2ccc3c(c2)OCO3)cc1C | 1 | 377 | 3 | i
Cc1cccc(-c2noc(CNC(=O)c3ccoc3C)n2)c1 | -7 | 435 | -3 | +
Cc1ccc(-c2cc3nc(C)cc(C)n3n2)cc1 | -1 | 242 | -1 | i
CCCNC(=O)N[C@H]1C=C[C@H](CC(=O)NCCc2ccccc2)O[C@@H]1CO | / | / | 6 | /
Cc1nc2[nH]c(=S)[nH]c(=O)c2nc1C | 12 | / | 2 | i
Cc1ccccc1C1CC(=O)Oc2cc(O)ccc21 (configuration not stated) | 63* | / | / | i
CCCC1=[N+](CC)CCn2c(C)ccc21 | -3 | 312 | / | i
O=C1C2C(C(=O)N1/N=C/c1cc([N+](=O)[O-])c(O)cc1O)C1C=CC2C12CC2 (configuration not stated) | -1 | 337 | 76* | i
COc1ccccc1N1CCN(C(=O)C(C)CS(=O)(=O)c2ccc3c(c2)NC(=O)CS3)CC1 (configuration not stated) | 4 | 284 | 68* | i
Cc1nc2c(=O)[nH]c(=S)[nH]c2[nH]c1=O | -2 | / | 93* | i
CC(C1CC2CCC1C2)N1CC(O)=C(c2nc3ccccc3[nH]2)C1=N (configuration not stated) | -2 | 160 | 2 | +
O=C(O)/C=C/C(=O)N1Cc2cc3ccccc3nc2C1 | -2 | 189 | 54* | i
COc1ccc2[nH]c3c(c2c1)CCNC3C1CC=C(C)CC1 (configuration not stated) | 0 | 151 | 1 | i
COc1ccc(F)cc1CSc1nnnn1-c1ccc(O)cc1 | 1 | 198 | 1 | i
COc1cc(OC)cc(-c2oc(=O)c3cc(OC)c(OC)cc3c2C(F)(F)F)c1 | 4 | 60* | 2 | i
Cc1ccc(S(=O)(=O)N(C)C)cc1NC(=O)COC(=O)CCC1CCCC1 | -13 | 451 | 6 | i
COc1ccc(S(=O)(=O)N2C[C@H](O)COC[C@H]3O[C@H](CC(=O)NCc4ccc(Cl)c(Cl)c4)CC[C@@H]32)cc1 | / | / | -4 | /
O=C(c1cccnc1)N1CC2(C1)[C@H](c1ccccc1)[C@@H](CO)N2C(=O)c1cccnc1 | / | / | 1 | /
O=C1c2ccccc2S(=O)(=O)N1CC(O)Cn1ccc2ccccc21 (configuration not stated) | 0 | 340 | / | +
O=C(O)C1CSC(c2ccco2)N1 (configuration not stated) | -4 | 177 | 86* | i
COc1ccc(COc2ccc3c(C)cc(=O)oc3c2)cc1 | -9 | 327 | 0 | i
CN1c2cccc3cccc(c23)N(C)C1(C)C | 1 | 264 | / | ?
SMILES | Vif imaging | T cell modulator | Casp6 inh | Myeloid diff MLP
N=c1oc2c3c4c(cc2cc1C(=O)Nc1ccccc1)CCCN4CCC3 | / | i | / | +
Cc1ccc(C(=O)Nc2cccc(C(F)(F)F)c2)cc1Nc1cncnc1 | 1 | 390 | 1 | +!
CC1=NN(c2ccc(C)c(C)c2)C(=O)/C1=C\C=C\c1ccc([N+](=O)[O-])o1 | 28 | 343 | 47* | /
CSc1cccc(N2CC(C(=O)NCCC3=CCCCC3)CC2=O)c1 (configuration not stated) | 66* | 189 | 2 | i
CCCNC(=O)Nc1ccc2c(c1)OC[C@H](C)N(CCC)C[C@@H](C)[C@@H](OC)CN(C)C2=O | / | / | 1 | /
COc1ccc(-c2ccnc3[nH]n(-c4ccccc4)c(=O)c23)cc1 | 9 | 227 | -1 | +
CC(C)NC(=O)Nc1ccc2c(c1)C(=O)N([C@@H](C)CO)C[C@H](C)[C@@H](CN(C)S(=O)(=O)c1cn(C)cn1)OCCCC[C@@H](C)O2 | / | / | -3 | /
O=C(Nc1cccc(Br)c1)C1CCCC1 | 2 | 319 | -2 | i
CCN1C(=O)/C(=C/C=C2\C=CN(CC)c3ccccc32)SC1=S | -5 | 298 | / | i
CCC(=O)N(C)C[C@H]1Oc2ncc(C#CCc3ccccc3)cc2C(=O)N([C@@H](C)CO)C[C@@H]1C | / | / | 1 | /
O=C(NCc1ccccc1)C1C(c2ccc3c(c2)OCO3)=Nc2ccccc2N1C(=O)c1ccccc1 (configuration not stated) | / | / | -3 | i
COC(=O)Cc1cc(=O)n(-c2nc3ccccc3[nH]2)[nH]1 | 1 | 635 | 44* | i
COc1ccc(C(=O)C[n+]2cccc3cc(OC)ccc32)cc1 | / | 396 | -4 | /
Cc1cc2c(NCCc3ccccc3)ncnc2s1 | -7 | 124 | 2 | +
CC[n+]1c(/C=C/Nc2ccccc2)oc2ccccc21 | 2 | 312 | / | +
COc1ccc(CC(=O)NC(C)c2nnc(SCCOc3ccc(OC)cc3)n2C)cc1 (configuration not stated) | -12 | 361 | 5 | +
COC(=O)COc1ccc(S(=O)(=O)Nc2ccc3c(c2)OCO3)cc1 | 20 | 394 | -3 | i
CCCCCOC(=O)C1C2C=CC3(CN(c4ccccc4C)C(=O)C13)O2 (configuration not stated) | -14 | 397 | / | +
CSCCC(NC(=O)OCc1ccccc1)C(=O)NC(Cc1c[nH]c2ccccc12)C(=O)O (configuration not stated) | / | / | -3 | /
C[C@H](CO)N1C[C@H](C)[C@H](CN(C)Cc2ccncc2)Oc2c(NC(=O)C3CC3)cccc2C1=O | / | / | 0 | /
CN(C)C(=O)C[C@H]1C=C[C@H](NC(=O)NC2CCCCC2)[C@@H](CO)O1 | / | / | 4 | /
COc1ccccc1C(=O)NNS(=O)(=O)c1ccc(F)cc1 | -5 | 252 | 1 | i
CCCCc1ccc(NC(=S)N2CCC(O)CC2)cc1 | -4 | 183 | -1 | +
CCOc1ncccc1C(=O)OC(C)C(=O)Nc1ccc(N2CCOCC2)cc1 (configuration not stated) | 6 | 492 | 35* | i
CC(=O)Nc1ccc(Sc2ccc([N+](=O)[O-])o2)cc1 | 116* | / | 10 | ?
CNC(=S)NCCc1ccc(OC)c(OC)c1 | -5 | 219 | 1 | i
Cc1ccc2nc(N3C(=O)C(O)=C(C(=O)c4ccco4)C3c3cccs3)sc2c1 (configuration not stated) | 6 | 246 | / | i
